Experiments:
D-amino-acid oxidase = D-amino-acid oxidase (Homo sapiens, UniProt P14920); assay: Inhibition of recombinant human DAAO expressed in HEK cells using D-serine as substrate assessed as formation of alpha-keto acid, ammonia, […] after 20 mins by horseradish peroxidase/o-phenylenediamine-based assay; parameters: species or system HEK293
Summary of the method: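 Human DAAO from HEK cells: lysate in 50 mM Tris pH 8.5 with 100 µM FAD, sonicated, then ion-exchange purified with a 0–0.5 M NaCl gradient. […] Enzyme set to give 2.0 mOD/min uninhibited. Rate read as absorbance change at 411 nm. Mean ± SD of ≥4 experiments in most cases.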

[1] = Metabolic stability in mouse liver microsomes assessed as compound remaining at 5 uM after 60 mins by LC/MS/MS analysis in presence of UDPGA; assay type: ADME; conditions: 1 h
Summary of the method: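 Glucuronidation in mouse liver microsomes (0.5 mg/mL): 50 mM Tris-HCl pH 7.5, 8 mM MgCl2, 25 µg/mL alamethicin, pre-incubated at 37 °C. Started with 2 mM UDPGA (final), in duplicate, for 60 min. Quenched with cold acetonitrile plus internal standard; LC/MS/MS read-out, with cofactor-free controls.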

[2] = Metabolic stability in mouse liver microsomes assessed as compound remaining at 5 uM after 60 mins by LC/MS/MS analysis in presence of NADPH; assay type: ADME; conditions: 1 h
Summary of the method: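 Mouse liver microsomes (0.5 mg/mL) with 5 µM test compound in 100 mM potassium phosphate pH 7.4 plus NADPH regenerating system (1.3 mM NADPH). Reaction started with microsomes, run in duplicate for 60 min, quenched with cold acetonitrile containing internal standard. Parent quantified by LC/MS/MS; cofactor-free controls included.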

[3] = Volume of distribution in CD1 mouse at 10 mg/kg, iv; assay type: ADME, organism-based; conditions: in vivo
Summary of the method: (§1)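 Male CD1 mice, n = 3 per time point, dosed iv or po. About 1 mL blood taken by cardiac puncture into heparinized tubes, kept on wet ice, centrifuged 10 min at 800 g, 4 °C. Plasma stored at −80 °C; drug levels measured by HPLC–QTOF-MS.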

[4] = Terminal half life in CD1 mouse at 10 mg/kg, iv; assay type: ADME, organism-based; conditions: in vivo, read-out: beta t1/2 (converted); summary of the method: as §1
Mus musculus = assay: Dose normalized AUClast in CD1 mouse at 10 mg/kg, iv; assay type: ADME, organism-based; conditions: in vivo; summary of the method: as §1
[5] = Tmax in CD1 mouse at 30 mg/kg, po; assay type: ADME, organism-based; conditions: in vivo; summary of the method: as §1
[6] = Cmax in CD1 mouse at 30 mg/kg, po; assay type: ADME, organism-based; parameters: dose 30 mg/kg, route oral; conditions: in vivo; summary of the method: as §1
[7] = AUClast in CD1 mouse at 30 mg/kg, po; assay type: ADME, organism-based; parameters: dose 30 mg/kg, route oral, time 0 - last; conditions: in vivo; summary of the method: as §1

Chain of D-amino-acid oxidase (P14920 whole entry): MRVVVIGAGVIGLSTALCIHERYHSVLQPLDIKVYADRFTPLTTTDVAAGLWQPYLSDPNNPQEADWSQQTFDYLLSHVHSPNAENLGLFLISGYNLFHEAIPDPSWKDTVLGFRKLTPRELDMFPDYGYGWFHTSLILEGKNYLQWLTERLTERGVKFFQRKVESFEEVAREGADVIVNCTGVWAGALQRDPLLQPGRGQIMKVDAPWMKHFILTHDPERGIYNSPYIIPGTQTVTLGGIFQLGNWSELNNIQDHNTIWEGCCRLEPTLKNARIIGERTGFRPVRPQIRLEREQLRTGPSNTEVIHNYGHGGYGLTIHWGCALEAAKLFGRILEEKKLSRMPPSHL

O=c1[nH]c(=O)n(CCc2ccccc2)cc1O
IC50 (D-amino-acid oxidase): 0.08 µM | Stability [1]: <= 1%

O=c1[nH]c(=O)n(CCc2ccc(F)cc2)nc1O
IC50 (D-amino-acid oxidase): 0.05 µM

O=c1[nH]c(=O)n(CCc2cccc(C(F)(F)F)c2)nc1O
IC50 (D-amino-acid oxidase): 0.1 µM

O=c1[nH]nc(CCc2cc(F)cc(F)c2)cc1O
Stability [2]: 92% | Vd [3]: 0.5 L/kg | half-life [4]: 12 min | AUClast/dose (Mus musculus): 12.7 µg·h/mL | Tmax [5]: 15 min | Cmax [6]: 6600 ng/mL | AUC(0-t) [7]: 3900 ng·h/mL

O=c1[nH]c(=O)n(CCc2cccc(O)c2)nc1O
IC50 (D-amino-acid oxidase): 0.16 µM

COc1cccc(CCn2nc(O)c(=O)[nH]c2=O)c1
IC50 (D-amino-acid oxidase): 0.12 µM

O=c1[nH]c(=O)n(CCc2ccc(Oc3ccccc3)cc2)nc1O
IC50 (D-amino-acid oxidase): 0.08 µM

O=c1[nH]c(=O)n(CCc2ccccc2O)nc1O
IC50 (D-amino-acid oxidase): 0.09 µM

O=c1[nH]c(=O)n(CCc2ccccc2)nc1O
IC50 (D-amino-acid oxidase): 0.07 µM | Stability [1]: >= 99% | Stability [2]: >= 99%

O=c1[nH]c(=O)n(Cc2ccccc2)nc1O
IC50 (D-amino-acid oxidase): 5.1 µM

Cc1ccccc1CCn1nc(O)c(=O)[nH]c1=O
IC50 (D-amino-acid oxidase): 0.08 µM

O=c1[nH]c(=O)n(CCn2cnc3ccccc32)nc1O
IC50 (D-amino-acid oxidase): 0.44 µM

O=c1[nH]c(=O)n(CCCc2ccccc2)nc1O
IC50 (D-amino-acid oxidase): 1.7 µM

O=c1[nH]c(=O)n(CC(O)c2ccccc2)nc1O (configuration not stated)
IC50 (D-amino-acid oxidase): 0.47 µM

CC(C)CCn1nc(O)c(=O)[nH]c1=O
IC50 (D-amino-acid oxidase): 0.26 µM

O=c1[nH]c(=O)n(CCn2cccn2)nc1O
IC50 (D-amino-acid oxidase): 0.33 µM

Cc1cccc(CCn2nc(O)c(=O)[nH]c2=O)c1
IC50 (D-amino-acid oxidase): 0.07 µM

Cc1ccc(CCn2nc(O)c(=O)[nH]c2=O)cc1
IC50 (D-amino-acid oxidase): 0.09 µM

— ChEMBL document CHEMBL3612020
